Active and inactive are the calls of the source. No cut-off for these calls is given here.
What was measured:
[1] = tested on: NCI-H596; assay: Reversal of induction of NAD+ depletion in NQO1 expressing human H596 cells at 10 uM in presence of 40 uM dicoumarol by luciferase based bioluminescence assay; type: functional, cell-based
In short: (§1)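 10 μM drug ± 40 μM DIC; intracellular NAD+ measured at set times and expressed as % treated/control. Means ± SE of at least three independent experiments, each in duplicate.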

[2] = tested on: A549; assay: Reversal of induction of NAD+ depletion in NQO1 expressing human A549 cells at 10 uM in presence of 40 uM dicoumarol by luciferase based bioluminescence assay; type: functional, cell-based; in short: as §1
[3] = tested on: A549; assay: Reversal of PARP1 hyperactivation in NQO1 expressing human A549 cells assessed as PAR formation in presence of 3-aminobenzamide; type: functional, cell-based
In short: (§2)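 Cells pretreated 2 h with or without 25 mM 3-aminobenzamide, then exposed to drug with or without 3-AB for 20 min; PAR formation read by Western blot.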

[4] = tested on: NCI-H596; assay: Reversal of PARP1 hyperactivation in NQO1 expressing human H596 cells assessed as PAR formation in presence of 3-aminobenzamide; type: functional, cell-based; in short: as §2
[5] = tested on: A549; assay: Reversal of induction of cell death in human A549 cells in presence of 3-aminobenzamide at 10 uM after 48 hrs by TUNEL assay; type: functional, cell-based
[6] = tested on: A549; assay: Reversal of induction of DNA damage in human A549 cells in presence of 3-aminobenzamide at 10 uM after 2 hrs; type: functional, cell-based
[7] = tested on: A549; assay: Reversal of cell death in human A549 cells at 10 uM in presence of 3-aminobenzamide after 2 hrs; type: functional, cell-based
[8] = tested on: A549; assay: Reversal of PARP1 hyperactivation in NQO1 expressing human A549 cells assessed as PAR formation at 6 uM in presence of 1,2-bis(2-aminophenoxy)ethane-N,N,N',N'-tetraacetic acid acetoxymethyl ester; type: functional, cell-based
In short: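 A549 cells pretreated with 5 μM BAPTA-AM or mock, then exposed to 6 μM drug for 10 min; lysates probed for PAR by Western blot.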

[9] = tested on: A549; assay: Reversal of induction of NAD+ depletion in NQO1 expressing human A549 cells at 6 uM in presence of 1,2-bis(2-aminophenoxy)ethane-N,N,N',N'-tetraacetic acid acetoxymethyl ester; type: functional, cell-based
In short: (§3)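 A549 cells pretreated with 5 μM BAPTA-AM or mock, then given 6 μM drug for 1 h; percent NAD+ loss measured as surrogate of PARP-1 hyperactivation, expressed as % of control.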

[10] = tested on: A549; assay: Reversal of cell death in NQO1 expressing human A549 cells at 6 uM in presence of 1,2-bis(2-aminophenoxy)ethane-N,N,N',N'-tetraacetic acid acetoxymethyl ester; type: functional, cell-based
[11] = tested on: A549; assay: Induction of NAD+ depletion in NQO1 expressing human A549 cells at 6 uM after 1 hr by luciferase based bioluminescence assay; type: functional; in short: as §3
[12] = tested on: NCI-H596; assay: Induction of DNA damage in NQO1 expressing human H596 cells at 10 uM in presence of dicoumarol after 2 hrs by alkaline comet tail assay; type: functional, cell-based
In short: (§4)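 Cells exposed 10 μM drug for 2 h, ± 50 μM DIC; 2 mM H2O2 for 2 h as positive control. Alkaline comet assay, SYBR Green staining, fluorescence microscopy; tail lengths quantified in arbitrary units. Means ± SE from three experiments.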

[13] = tested on: A549; assay: Induction of DNA damage in NQO1 expressing human A549 cells at 10 uM in presence of dicoumarol after 2 hrs by alkaline comet tail assay; type: functional, cell-based; in short: as §4
[14] = tested on: NCI-H596; assay: Reversal of induction of PARP1 hyperactivation in NQO1 expressing human H596 cells assessed as PAR accumulation at 10 uM for 10 mins by Western blot; type: functional, cell-based
[15] = tested on: A549; assay: Reversal of induction of nucleotide depletion in NQO1 expressing human A549 cells in presence of 3-aminobenzamide by luciferase based bioluminescence assay; type: functional, cell-based
In short: (§5)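 Cells pretreated 2 h ± 25 mM 3-AB, then drug ± 3-AB; harvested at set times. NAD+ as % treated/control; ATP by luciferase bioluminescence of whole-cell extracts. Means ± SE of three experiments.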

[16] = tested on: NCI-H596; assay: Reversal of induction of nucleotide depletion in NQO1 expressing human H596 cells in presence of 3-aminobenzamide by luciferase based bioluminescence assay; type: functional, cell-based; in short: as §5
[17] = tested on: NCI-H596; assay: Cytotoxicity against NQO1 expressing human H596 cells assessed as long term survival at =>5 uM for 2 hrs; type: functional, cell-based
In short: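 Isogenic H596 lines (retroviral NQO1 or empty vector, pooled, puromycin 1.0 μg/ml selected) in DMEM/10% FBS, 37°C, 5% CO2. Drug given 2 h, then removed; relative survival from DNA content after 7 days' growth. Confirmed by colony formation; means ± SE of three experiments in triplicate.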

[18] = tested on: A549; assay: Cytotoxicity against NQO1 expressing human A549 cells after 2 hrs; type: functional; settings: A549, 2 h, read-out: LD50 (the source's name)
In short: (§6)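 Long-term relative survival assay: cells exposed to drug for 2 h (A549 with or without 50 μM dicoumarol), drug removed, then grown 7 days post-treatment in DMEM with 10% FBS at 37°C, 5% CO2. Survival read from DNA content and confirmed by colony-forming ability. LD50 from dose-response; means ± SE, at least three experiments in triplicate. H596 line stably expressing NQO1 via retroviral vector, puromycin-selected.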

[19] = Cytotoxicity against NQO1 expressing human H596 cells after 2 hrs; type: functional; settings: NCI-H596, 2 h, read-out: LD50 (the source's name); in short: as §6
[20] = tested on: NCI-H596; assay: Induction of oxidative stress in NQO1 expressing human H596 cells assessed as reactive oxygen species generation at 10 uM after 1 hr by flow cytometry; type: functional, cell-based
In short: (§7)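 Cells given 10 μM drug ± 50 μM DIC; ROS monitored over a time course by conversion of chloromethyl-dichlorodihydrofluorescein diacetate to fluorescent product, read by flow cytometry. 2 mM H2O2 or 10 μM antimycin A for 20 min as positive controls. Means ± SE, three experiments in duplicate.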

[21] = tested on: A549; assay: Induction of oxidative stress in NQO1 expressing human A549 cells assessed as reactive oxygen species generation at 10 uM after 1 hr by flow cytometry; type: functional, cell-based; in short: as §7
[22] = tested on: NCI-H596; assay: Induction of DNA damage in NQO1 expressing human H596 cells at 10 uM after 2 hrs by alkaline comet tail assay; type: functional, cell-based; in short: as §4
[23] = tested on: A549; assay: Induction of DNA damage in NQO1 expressing human A549 cells at 10 uM after 2 hrs by alkaline comet tail assay; type: functional, cell-based; in short: as §4
[24] = tested on: NCI-H596; assay: Induction of DNA damage in NQO1 deficient human H596 cells at 10 uM after 2 hrs by alkaline comet tail assay; type: functional, cell-based; in short: as §4
[25] = tested on: NCI-H596; assay: Induction of PARP1 hyperactivation in NQO1 expressing human H596 cells assessed as PAR accumulation at 10 uM for 10 mins by Western blot; type: functional, cell-based
[26] = tested on: A549; assay: Induction of PARP1 hyperactivation in NQO1 expressing human A549 cells assessed as PAR accumulation at 10 uM for 10 mins by Western blot; type: functional, cell-based
[27] = tested on: NCI-H596; assay: Induction of PARP1 hyperactivation in NQO1 deficient human H596 cells assessed as PAR accumulation at 10 uM for 10 mins by Western blot; type: functional, cell-based
[28] = tested on: NCI-H596; assay: Induction of ATP depletion in NQO1 expressing human H596 cells at 10 uM by luciferase based bioluminescence assay; type: functional, cell-based
In short: (§8)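 Cells exposed to 10 μM drug, harvested at set times; ATP measured in whole-cell extracts by luciferase bioluminescence. DIC coadded with drug in NQO1 inhibition arms. Means ± SE, three or more experiments in triplicate.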

[29] = tested on: A549; assay: Induction of ATP depletion in NQO1 expressing human A549 cells at 10 uM by luciferase based bioluminescence assay; type: functional, cell-based; in short: as §8
[30] = tested on: NCI-H596; assay: Induction of NAD+ depletion in NQO1 expressing human H596 cells at 10 uM by luciferase based bioluminescence assay; type: functional, cell-based; in short: as §1
[31] = tested on: A549; assay: Induction of NAD+ depletion in NQO1 expressing human A549 cells at 10 uM by luciferase based bioluminescence assay; type: functional, cell-based; in short: as §1
[32] = tested on: NCI-H596; assay: Reversal of PAR-polymer formation in NQO1 expressing human H596 cells at 10 uM in presence of 50 uM dicoumarol; type: functional, cell-based
[33] = tested on: A549; assay: Reversal of PAR-polymer formation in NQO1 expressing human A549 cells at 10 uM in presence of 50 uM dicoumarol; type: functional, cell-based
[34] = tested on: NCI-H596; assay: Reversal of induction of ATP depletion in NQO1 expressing human H596 cells at 10 uM in presence of 40 uM dicoumarol by luciferase based bioluminescence assay; type: functional, cell-based; in short: as §8
[35] = tested on: A549; assay: Reversal of induction of ATP depletion in NQO1 expressing human A549 cells at 10 uM in presence of 40 uM dicoumarol by luciferase based bioluminescence assay; type: functional, cell-based; settings: in the assay text read “50 uM dicoumarol” for “40 uM dicoumarol”; in short: as §8

With `CC1(C)CCC2=C(O1)c1ccccc1C(=O)C2=O` [LAPACHONE] the Activity [1] was “Active”, the Activity [2] was “Active” and the Activity [3] was “Active”. For the same molecule, the Activity [4] was “Active”, the Activity [5] was “Active” and the Activity [6] was “Active”. The Activity [7] was “Active”, the Activity [8] was “Active” and the Activity [9] was “Active”. For the same molecule, the Activity [10] was “Active”, the Activity [11] was 43% and the Activity [12] was “inactive”. The Activity [13] was “inactive”, the Activity [14] was “Active” and the Activity [15] was “Active”. The Activity [16] was “Active”, the Activity [17] was “Active” and the CC50 [18] was 2500 nM. The CC50 [19] was 4 µM, the Activity [20] was “Active” and the Activity [21] was “Active”. For the same molecule, the Activity [22] was “Active”, the Activity [23] was “Active” and the Activity [24] was “inactive”. For the same molecule, the Activity [25] was “Active”, the Activity [26] was “Active” and the Activity [27] was “inactive”. The Activity [28] was “Active”, the Activity [29] was “Active” and the Activity [30] was “Active”. The Activity [31] was “Active”, the Activity [32] was “Active” and the Activity [33] was “Active”. For the same molecule, the Activity [34] was “Active” and the Activity [35] was “Active”.
